The record followed here is ChEMBL document CHEMBL1125832, “Synthesis and dopaminergic activity of 3-substituted 1-(aminomethyl)-3,4-dihydro-5,6-dihydroxy-1H-2-benzopyrans: characterization of an auxiliary binding region in the D1 receptor” (J Med Chem, 1991).

Experiment [1] deals with D1 dopamine receptor (Cyprinus carpio). Put plainly: Intrinsic activity measured relative to dopamine on D1C(R) receptor.
The nature of experiment [2]: Intrinsic activity relative to dopamine at D-2 receptor. It counts as functional.
Experiment [3] has as its target T1, D(2) dopamine receptor (Rattus norvegicus, UniProt P61169). Put plainly: Concentration required to inhibit 50% dopamine receptor D2 in a cell free homogenate of intermediate lobe of pituitary gland. It counts as functional.
For experiment [4], the target named is T2, D(1A) dopamine receptor (Rattus norvegicus, UniProt P18901). Description: Binding affinity using [125 I] SCH 23982 radioligand competitive binding assay on dopamine receptor D1.
The target in experiment [5] is T1, D(2) dopamine receptor. Description: Binding affinity using [3H]-spiperone radioligand competitive binding assay against dopamine receptor D2. In short, it runs like this: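 Rat striatal membranes in Tris pH 7.4 buffer with salts and ascorbate. [3H]spiperone at 300 pM final; nonspecific binding with 10 μM YM-09151-2. Incubated 20 min at 37 °C, then filtered. Ki derived from IC50 by Cheng-Prusoff.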

The target in experiment [6] is D(1A) dopamine receptor (Rattus norvegicus) (UniProt P18901). Description: Intrinsic activity was measured in relative to dopamine on D1C(S) receptor.
Experiment [7] concerns the target T2, D(1A) dopamine receptor. Description: Inhibition of Dopamine receptor D1 activity by functional cyclase assay using cell free homogenate of rat striatum. Type of experiment: tissue-based. The method, boiled down:
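Adenylate cyclase stimulation in cell-free homogenate of rat striatum. EC50 is the concentration giving half-maximal stimulation of cAMP production.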

Experiment [8] has as its system Rattus norvegicus. Put plainly: Rat rotation experiments were conducted to evaluate rational behavior of the rats by administering at a dose of 260 umol/kg subcutaneously. It counts as functional. In short, it runs like this: (§1)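 Rats with unilateral 6-hydroxydopamine lesions of the nigrostriatal bundle. Compound given subcutaneously or orally at the stated dose. Net contralateral rotations counted over 2 h after dosing and reported as mean ± SEM; negative values indicate ipsilateral turning.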

Experiment [9] has as its system Rattus norvegicus. Description: Rat rotation experiments were conducted to evaluate rational behavior of the rats by administering at a dose of 65 umol/Kg subcutaneously. It counts as functional. In short, it runs like this:
as §1

Experiment [10] has as its system Rattus norvegicus. Put plainly: Rat rotation experiments were conducted to evaluate rational behavior of the rats by administering at a dose of 130 umol/kg subcutaneously. It counts as functional. In short, it runs like this:
as §1

For experiment [11], the system named is Rattus norvegicus. Description: Rat rotation experiments were conducted to evaluate rational behavior of the rats by administering at a dose of 15 umol/kg subcutaneously. Type of experiment: functional. In short, it runs like this: as §1
The subject of experiment [12] is Rattus norvegicus. Put plainly: Rat rotation experiments were conducted to evaluate rational behavior of the rats by administering at a dose of 30 umol/kg subcutaneously. It counts as functional. In short, it runs like this:
as §1

As a reminder, the EC50 is the concentration at which the effect is half-maximal. The low end stands for an effect from little substance, the high end for a need for much substance. What is called Ki is the equilibrium dissociation constant of an inhibitor or competing ligand from its target. A low value points to a stronger hold on the target.

T1 sequence (P61169 whole entry): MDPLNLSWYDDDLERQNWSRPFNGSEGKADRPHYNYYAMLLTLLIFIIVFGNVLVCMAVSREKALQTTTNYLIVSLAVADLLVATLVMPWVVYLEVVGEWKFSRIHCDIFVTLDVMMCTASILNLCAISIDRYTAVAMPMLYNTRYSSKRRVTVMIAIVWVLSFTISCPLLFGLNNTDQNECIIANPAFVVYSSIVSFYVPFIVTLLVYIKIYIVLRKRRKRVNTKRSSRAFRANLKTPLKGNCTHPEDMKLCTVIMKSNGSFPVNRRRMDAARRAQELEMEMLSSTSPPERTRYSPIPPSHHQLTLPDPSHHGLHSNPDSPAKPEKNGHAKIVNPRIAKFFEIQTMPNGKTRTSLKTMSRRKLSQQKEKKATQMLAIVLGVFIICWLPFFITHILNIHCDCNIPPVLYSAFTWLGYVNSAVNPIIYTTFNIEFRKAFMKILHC
T2 sequence (P18901 whole entry): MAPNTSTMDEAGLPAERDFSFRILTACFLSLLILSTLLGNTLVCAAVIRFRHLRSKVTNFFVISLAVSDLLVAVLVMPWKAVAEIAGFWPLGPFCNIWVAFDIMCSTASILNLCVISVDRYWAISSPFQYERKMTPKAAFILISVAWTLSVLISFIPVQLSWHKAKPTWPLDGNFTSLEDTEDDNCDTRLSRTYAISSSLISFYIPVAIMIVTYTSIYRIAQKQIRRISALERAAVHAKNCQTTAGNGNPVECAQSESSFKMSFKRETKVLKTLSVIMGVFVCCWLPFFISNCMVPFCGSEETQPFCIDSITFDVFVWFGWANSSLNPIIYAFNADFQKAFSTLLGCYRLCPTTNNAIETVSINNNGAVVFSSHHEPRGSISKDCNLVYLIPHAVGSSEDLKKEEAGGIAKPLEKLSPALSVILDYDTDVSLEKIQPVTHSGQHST
Sequence of D(1A) dopamine receptor (Rattus norvegicus) (P18901 whole entry, looked up): as the sequence (P18901 whole entry) above

`CC[C@H]1Cc2c(ccc(O)c2O)[C@H](CN)O1`: the Intrinsic activity in [1] came out at 92%; in [2], 76%. The same compound had a half-maximal effective concentration (EC50) at D(2) dopamine receptor [3] of 5130 nM. Further, the inhibition constant (Ki) is 1760 nM at D(1A) dopamine receptor [4] and greater than 10000 nM at D(2) dopamine receptor [5].
Take `C#CCC1Cc2c(ccc(O)c2O)[C@H](CN)O1` (stereo partly drawn): the Intrinsic activity in experiment [2] turned out to be 100%. The EC50 at D(2) dopamine receptor [3] came to 286 nM. The inhibition constant Ki was 407 nM at D(1A) dopamine receptor [4] and 1070 nM at D(2) dopamine receptor [5].
Take `NC[C@@H]1OC(c2cccc(O)c2)Cc2c1ccc(O)c2O` (stereo partly drawn): in experiment [2], the Intrinsic activity turned out to be 111%. This compound also gave an EC50 on D(2) dopamine receptor [3] of 192 nM. The Ki is 0.49 nM at D(1A) dopamine receptor [4] and 590 nM at D(2) dopamine receptor [5].
As to `C#CCN(C)C[C@@H]1OC(C2CCCCC2)Cc2c1ccc(O)c2O` (stereo partly drawn), the EC50 at D(2) dopamine receptor [3] is greater than 10000 nM. The figures for the inhibition constant (Ki) at D(1A) dopamine receptor [4] and at D(2) dopamine receptor [5] were 2510 nM and greater than 10000 nM, respectively.
Take `CCCCCCC1Cc2c(ccc(O)c2O)[C@H](CN)O1` (stereo partly drawn): the Intrinsic activity in experiment [1] came to 90%; in experiment [6], 84%; in [2], 80%. In addition, the figures for the concentration for a half-maximal effect (EC50) on D(2) dopamine receptor [3] and on D(1A) dopamine receptor [7] were 782 nM and 23.4 nM, respectively. The inhibitory constant (Ki) at D(1A) dopamine receptor [4] was 704 nM; at D(2) dopamine receptor [5], 5540 nM.
For the compound `CNC[C@@H]1OC(C2CCCCC2)Cc2c1ccc(O)c2O` (stereo partly drawn), on D(2) dopamine receptor [3], the EC50 was greater than 10000 nM. In addition, the figures for the inhibitory constant (Ki) at D(1A) dopamine receptor [4] and at D(2) dopamine receptor [5] were 14.1 nM and 724 nM, respectively.
On to `NC[C@@H]1OC(c2ccc(Br)cc2)Cc2c1ccc(O)c2O` (stereo partly drawn), for which the figures for the Intrinsic activity in experiment [1] and in experiment [2] were 106% and 94%, respectively. The compound also showed an EC50 at D(2) dopamine receptor [3] of 358 nM. Also, the results for the Ki at D(1A) dopamine receptor [4] and at D(2) dopamine receptor [5] were 52 nM and 2090 nM, respectively.
On to `NC[C@@H]1OC(C23C[C@H]4C[C@@H](C2)C[C@@H](C3)C4)Cc2c1ccc(O)c2O` (stereo partly drawn), for which the EC50 at D(2) dopamine receptor [3] is greater than 10000 nM.
For `NC[C@@H]1OC(C(c2ccccc2)c2ccccc2)Cc2c1ccc(O)c2O` (stereo partly drawn), the EC50 on D(2) dopamine receptor [3] is greater than 10000 nM. Further, the inhibitory constant (Ki) was 530 nM at D(1A) dopamine receptor [4] and 2610 nM at D(2) dopamine receptor [5].
Regarding `Oc1ccc2c(c1O)CC(C1CCCCC1)O[C@H]2CNC1CC1` (stereo partly drawn), in experiment [1], the Intrinsic activity is 71%. This compound also gave a concentration for a half-maximal effect (EC50) on D(2) dopamine receptor [3] greater than 10000 nM. The inhibitory constant (Ki) on D(1A) dopamine receptor [4] was found to be 329 nM; at D(2) dopamine receptor [5] it was 636 nM.
Consider `NC[C@@H]1OC2(CCCCC2)Cc2c1ccc(O)c2O`, for which the Intrinsic activity in experiment [1] turned out to be 65%; in experiment [2] it was 56%. For the same compound, on D(2) dopamine receptor [3], the EC50 was 6680 nM. For the same compound, the inhibition constant Ki at D(1A) dopamine receptor [4] came to 479 nM; at D(2) dopamine receptor [5], 4680 nM.
For the compound `NC[C@@H]1OCCc2c1ccc(O)c2O`, the Activity in the experiment with Rattus norvegicus [8] is 584; with Rattus norvegicus [9] it was 93; in the experiment on Rattus norvegicus [10] it was 286. Also, the Intrinsic activity in [2] is 96%. Besides, the 50% effective concentration (EC50) at D(2) dopamine receptor [3] is 2850 nM. The Ki on D(1A) dopamine receptor [4] came to 1030 nM; at D(2) dopamine receptor [5] it was 4610 nM.
As for `OCCCNC[C@@H]1OC(C2CCCCC2)Cc2c1ccc(O)c2O` (stereo partly drawn), the Intrinsic activity in experiment [1] was determined as 58%. The concentration for a half-maximal effect (EC50) on D(2) dopamine receptor [3] is greater than 10000 nM. The Ki on D(1A) dopamine receptor [4] turned out to be 3140 nM; on D(2) dopamine receptor [5], 12300 nM.
With `COc1cccc(C2Cc3c(ccc(O)c3O)[C@H](CN)O2)c1` (stereo partly drawn), in [1], the Intrinsic activity is 107%. The half-maximal effective concentration (EC50) on D(2) dopamine receptor [3] was greater than 10000 nM. Besides, the Ki on D(1A) dopamine receptor [4] was 310 nM; on D(2) dopamine receptor [5], 764 nM.
For the compound `COc1ccc(CC2Cc3c(ccc(O)c3O)[C@H](CN)O2)cc1` (stereo partly drawn), the EC50 on D(2) dopamine receptor [3] is greater than 10000 nM. Besides, the Ki was found to be 2650 nM on D(1A) dopamine receptor [4] and 2710 nM at D(2) dopamine receptor [5].
Take `C#CCNC[C@@H]1OC(C2CCCCC2)Cc2c1ccc(O)c2O` (stereo partly drawn): the Intrinsic activity in experiment [1] amounted to 87%. The compound further yielded a half-maximal effective concentration (EC50) at D(2) dopamine receptor [3] greater than 10000 nM. The Ki on D(1A) dopamine receptor [4] worked out at 4730 nM; on D(2) dopamine receptor [5] it was 11500 nM.
Compound `C=CCN(C)C[C@@H]1OC(C2CCCCC2)Cc2c1ccc(O)c2O` (stereo partly drawn) registered an EC50 at D(2) dopamine receptor [3] greater than 10000 nM. The Ki worked out at 3190 nM on D(1A) dopamine receptor [4] and 2600 nM on D(2) dopamine receptor [5].
For the compound `NC[C@@H]1OC(CC2CCCC2)Cc2c1ccc(O)c2O` (stereo partly drawn), the values for the Intrinsic activity in experiment [1] and in experiment [2] were 124% and 76%, respectively. In addition, the half-maximal effective concentration (EC50) on D(2) dopamine receptor [3] worked out at 427 nM. The Ki on D(1A) dopamine receptor [4] came to 30.4 nM; at D(2) dopamine receptor [5], 776 nM.
Take `NC[C@@H]1OC(C2CCCCCCC2)Cc2c1ccc(O)c2O` (stereo partly drawn): the Intrinsic activity in [2] worked out at 70%. On D(2) dopamine receptor [3], this compound returned an EC50 of 760 nM. Besides, the figures for the Ki at D(1A) dopamine receptor [4] and on D(2) dopamine receptor [5] were 88.7 nM and 342 nM, respectively.
As for `CCCCC1Cc2c(ccc(O)c2O)[C@H](CN)O1` (stereo partly drawn), the Intrinsic activity came out at 151% in [1] and 80% in [2]. This compound also registered a 50% effective concentration (EC50) on D(2) dopamine receptor [3] of 359 nM. For the same compound, the Ki is 870 nM at D(1A) dopamine receptor [4] and 825 nM at D(2) dopamine receptor [5].
For the compound `CC[C@@H]1Cc2c(ccc(O)c2O)[C@H](CN)O1`, the values for the Intrinsic activity in [1] and in [2] were 89% and 81%, respectively. This compound also returned a concentration giving a half-maximal response (EC50) on D(2) dopamine receptor [3] of 10800 nM. The Ki came to 167 nM on D(1A) dopamine receptor [4] and 3530 nM at D(2) dopamine receptor [5].
Regarding `NC[C@@H]1OC(c2ccc(I)cc2)Cc2c1ccc(O)c2O` (stereo partly drawn), the Intrinsic activity in [1] came to 161%. At D(2) dopamine receptor [3], this compound registered an EC50 greater than 10000 nM. For the same compound, the results for the inhibition constant (Ki) on D(1A) dopamine receptor [4] and at D(2) dopamine receptor [5] were 13.7 nM and 1050 nM, respectively.
Take `NC[C@@H]1OC(CCc2ccccc2)Cc2c1ccc(O)c2O` (stereo partly drawn): the Intrinsic activity was 76% in [1] and 78% in experiment [6]. The EC50 at D(2) dopamine receptor [3] was greater than 10000 nM; on D(1A) dopamine receptor [7], 18.9 nM. Besides, the results for the Ki at D(1A) dopamine receptor [4] and at D(2) dopamine receptor [5] were 248 nM and 670 nM, respectively.
In the case of `NC[C@@H]1OC(COCc2ccccc2)Cc2c1ccc(O)c2O` (stereo partly drawn), the results for the Intrinsic activity in experiment [1] and in [2] were 107% and 78%, respectively. Besides, it took 204 nM to reach a half-maximal effect on D(2) dopamine receptor [3] (EC50). Also, the Ki at D(1A) dopamine receptor [4] came to 2290 nM; on D(2) dopamine receptor [5], 386 nM.
Regarding `Oc1ccc2c(c1O)CC(C1CCCCC1)O[C@H]2CNCc1ccccc1` (stereo partly drawn), the EC50 on D(2) dopamine receptor [3] was greater than 10000 nM. In addition, the Ki on D(1A) dopamine receptor [4] is greater than 10000 nM; on D(2) dopamine receptor [5], 2450 nM.
As for `NC[C@@H]1OC(COc2ccccc2)Cc2c1ccc(O)c2O` (stereo partly drawn), the Intrinsic activity in experiment [1] turned out to be 51%; in experiment [6], 64%. For the same compound, the concentration giving a half-maximal response (EC50) was greater than 10000 nM on D(2) dopamine receptor [3] and 39.8 nM on D(1A) dopamine receptor [7]. In addition, the results for the Activity in the experiment with Rattus norvegicus [11] and with Rattus norvegicus [12] were 467 and 514, respectively. The figures for the Ki on D(1A) dopamine receptor [4] and at D(2) dopamine receptor [5] were 374 nM and 1280 nM, respectively.
On to `NC[C@@H]1OC(Cc2ccccc2)Cc2c1ccc(O)c2O` (stereo partly drawn), for which, in [1], the Intrinsic activity turned out to be 93%. Also, the EC50 on D(2) dopamine receptor [3] was greater than 10000 nM. For the same compound, the Ki on D(1A) dopamine receptor [4] was found to be 443 nM; at D(2) dopamine receptor [5], 1470 nM.
